Most compounds without a hit are left out; they make up all but 2.3% or so of the library.
TRPC4 act: TRPC4 (mouse) channel activation. 310,000 tested, 0.49% active. B-score at 10 µM. HEK293 TRPC4beta/mu-opioid, Fluo4 calcium fluorescence; active compounds read high. Q9QUQ5. AID 2237;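 active = B-score above 5 SD of library B-scores, and initial fluorescence ratio not above library mean plus 5 SD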;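 note: positive B-score marks a calcium rise read as TRPC4 activation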
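Incubation: 45 min room-temperature Fluo4 loading, 110 s read / System: HEK293 cells stably co-expressing mouse TRPC4beta and mu-opioid receptor / Signal: Fluo4 fluorescence, kinetic / Control set: buffer (low) and maximal DAMGO (high) / Measure: integrated baseline-normalised fluorescence ratio, converted to per-well B score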
TRPC6 act: mouse TRPC6 channel activation; B-score at 10 µM; 310,000 tested, 0.13% active; HEK293-TRPC6 membrane potential dye fluorescence; active compounds read high; Q61143;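 active = B-score of the integrated fluorescence ratio above library mean plus 3 SD, and starting fluorescence ratio within library mean plus 5 SD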;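 note: higher score means more depolarization so channel activation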
TRPC6 inhibitor: blocks the mouse TRPC6 cation channel; Q61143; HEK293-TRPC6, membrane potential dye, ACh-evoked depolarization; active compounds read low; B-score at 10 µM; 310,000 tested, 1.1% active;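 active = B-score under library mean minus 3 SD, initial fluorescence not abnormally high, positive integrated signal ratio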;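 note: B-score derived from integrated fluorescence ratio over the kinetic read; more negative B-score means stronger inhibition of depolarization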
TRPC4 potent: allosterically enhances the mouse TRPC4 cation channel | HEK293 TRPC4beta/mu-opioid, DAMGO EC20, Fluo-4 Ca2+ flux; active compounds read high | B-score at 10 µM | 310,000 tested, 0.42% active | AID 2227;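 active = B-score of calcium response area above 5 SD of library B-scores, with initial fluorescence ratio within 5 SD of library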
TRPC4 block: TRPC4 (mouse) channel inhibition. 300,000 tested, 0.39% active. AID 2247. Q9QUQ5. HEK293 TRPC4beta/mu-opioid, DAMGO-evoked Fluo4 calcium flux; active compounds read low. B-score at 10 µM;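 active = B-score over 3 SD under the library average, no early fluorescence shift, positive overall ratio signal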
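Assay system – HEK293 line stably carrying TRPC4beta and mu-opioid receptor · Doses – single dose · Detection – Fluo4 calcium-dye fluorescence, kinetic read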
Hits are given with their value; - = inactive.

SMILES	TRPC4 act	TRPC6 act	TRPC6 inhibitor	TRPC4 potent	TRPC4 block
CC(C)c1ccc(NC(=O)C2C3C=CC4(O3)C2C(=O)N(CCCN2CCCCC2)C4C(=O)NC2CCCCC2)cc1 (stereo unspecified)	66	-	-	-	-6
Cc1c(CCOC(=O)CC23CC4CC(CC(C4)C2)C3)sc[n+]1CC(=O)c1ccccc1	-	-	-	-	-5
Cc1ccccc1C(=O)NNC(=S)NC(=O)c1ccccc1	205	-	-	-	-
Cc1ccc(-c2csc(N(CCCN3CCOCC3)C(=O)c3ccco3)n2)cc1	-	-	-	-	-
CCC(=O)Nc1ccccc1C(=O)C(=O)Nc1ccccc1	-	-	-	-	-
Cc1ccc2oc(C(=O)NCC(c3ccco3)N(C)C)c(C)c2c1 (stereo unspecified)	-	-	-	-	-6
CC1(C#CC[N+]2(C)CCCCC2)CCC2C(O1)c1ccccc1OC2(C)C (stereo unspecified)	-	-	-	21	-
O=C(CCN1CCN(C/C=C/c2ccccc2)CC1)Nc1ccc(Cl)cc1	-	-	-	-	-
CC(=O)C1=C(c2ccc(Br)cc2)C(=O)c2ccccc2C1=O	-	-	-	35	-
CSCCC(NS(=O)(=O)c1ccc2c(c1)oc(=O)n2C)C(=O)NC1CCCCC1 (stereo unspecified)	-	-	-	-	-
O=C(CSc1nnc(-c2ccncc2)n1Cc1ccco1)OC1CCCCC1	-	-	-	-	-
Cc1ccc(C(=O)COC(=O)CCc2ccc(S(=O)(=O)N3CCCCC3)cc2)cc1	-	-	-	-	-
CC(C)(C)C(=O)NCCc1nc(-c2ccccc2)no1	-	-	-	-	-
COC(=O)c1ccc(N2CCOCC2)c(NC(=O)c2cccs2)c1	-	-	-	-	-
CSc1ccccc1OCc1cc(C(=O)NCCC2=CCCCC2)no1	-	-	-	-	-
Cc1[nH]c2ccc(C(=O)OC(C)C(=O)N(C)c3ccccc3)cc2c1C (stereo unspecified)	-	-	-	-	-7
Cc1[nH]c2ccccc2c1C(c1ccncc1)N1CCN(c2ccccc2F)CC1 (stereo unspecified)	-	-	-	-	-
CCOc1ccc(C(=O)NCC(c2cccs2)N(C)C)cc1 (stereo unspecified)	50	-	-	-	-
CCn1cc(CN2CCC(n3nccc3NC(=O)CCCc3ccccc3)CC2)cn1	43	-	-	-	-7
CCOc1ccccc1N(CC(=O)N1CCOCC1)S(=O)(=O)c1ccccc1	93	-	-	-	-6
CC(=O)c1ccc(S(=O)(=O)NC2CCSc3ccccc32)cc1 (stereo unspecified)	-	-	-	-	-
Cc1ccccc1NC(=S)NCc1cccn1C	-	-	-	-	-
Cc1ccc(/C=C2\SC(=S)N(CCCC(=O)Nc3ccccc3C(=O)O)C2=O)cc1	-	-	-	-	-
COc1cc(C2N(c3cccc(Cl)c3)C(=O)C3CCCN32)cc(OC)c1OC (stereo unspecified)	-	-	-	14	-
CCCCNC(=O)C1CCC(CNS(=O)(=O)c2ccc(C)cc2)CC1 (stereo unspecified)	-	-	-	-	-
SMILES	TRPC4 act	TRPC6 act	TRPC6 inhibitor	TRPC4 potent	TRPC4 block
Cc1cccc(Nc2nc(N)c([N+](=O)[O-])c(NCc3ccco3)n2)c1	-	-	-	10	-
CNC(=O)COc1ccc2oc3c(c2c1)CCCC3	-	-	-	-	-6
S=C(NC1CCCCC1)N1CCN(C/C=C/c2ccccc2)CC1	-	-	-	-	-
CC(C)c1ccc(NC(=O)C2=NNC(=O)CC2)cc1	-	-	-	-	-
CCOc1ccc(NS(=O)(=O)c2ccc(C(=O)N3CCCC(C)C3)cc2)cc1 (stereo unspecified)	54	-	-	-	-
CC(=O)[C@@H]1[C@@H]2C(=O)N(c3ccc(F)c(Cl)c3)C(=O)[C@@H]2C2c3ccccc3C=CN21 (stereo partly specified)	-	-	-	-	-7
COc1cc(CN2CCCC(C(=O)N3CCc4ccccc4C3)C2)cc(OC)c1OC (stereo unspecified)	55	-	-	-	-
COc1ccc(C)cc1Nc1n[n+](-c2ccccc2)c(-c2c(Cl)cccc2Cl)s1	67	-	-5.36	-	-
C/C(CC(=O)Nc1ccc(F)cc1F)=N\NC(=O)C(=O)N1CCCCC1	-	-	-	-	-
Cn1c(CC(=O)Nc2ccccc2)cc2ccccc21	-	-	-	-	-

Source: PubChem (Johns Hopkins Ion Channel Center)
